The RNAGym collection of RNA variant scans (doi:10.1126/science.aae0568)
This sample holds only a part of the variants without activity.

B1: tRNA (parent)
chain: GUUCCGUUGGCGUAAUGGUAACGCGUCUCCCUCCUAAGGAGAAGACUGCGGGUUCGAGUCCCGUACGGAACG

Variants of: B1
Experiment: yeast fitness relative to wild type (ratio to wild type); higher = fitter; tRNA-Arg(CCU), competitive growth, 37 C, YPD
In short: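 Variants of the tRNA-Arg(CCU) gene were chemically synthesised with a 3% per-site mutation rate across 69 sites and placed at the native genomic locus in Saccharomyces cerevisiae. Six parallel replicates of the pooled strains were competed in YPD at 37°C for 24 hours, and gene amplicons from the start and end populations were read by 100-nucleotide paired-end sequencing. Darwinian fitness relative to wild type was derived from changes in genotype frequencies. Genotypes required ≥ 100 starting reads, and estimates < 0.5 were set to 0.5.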

Compared with C46A G63C G67A, C46A G63U is higher in yeast fitness: 0.614 for the first, 0.764 for the second.

First: C46A G68C
Second: C46A G68C A69G
The yeast fitness of the first is higher: 0.78 for the first, at most 0.5 for the second.

Compared with C46A G68U, C46A U53C is higher in yeast fitness: 0.824 for the first, 0.865 for the second.

First: C46A U54G
Second: C46A U64C
The yeast fitness of the first is lower: 0.544 for the first, 0.986 for the second.

Compared with C46G, C46G A57C A69C is lower in yeast fitness: 0.99 for the first, at most 0.5 for the second.

Compared with C46G A57U C66U, C46G A65C G67A is higher in yeast fitness: 0.608 for the first, 0.732 for the second.

First: C46G A70C
Second: C46G A70G
The yeast fitness of the first is lower: 0.923 for the first, 1.03 for the second.

First: C46G A70U
Second: C46G C49A
The yeast fitness of the first is higher: 0.976 for the first, 0.7 for the second.

Compared with C46G C49A A69U, C46G C49G is higher in yeast fitness: 0.549 for the first, 0.966 for the second.

Going from C46G C49U to C46G C49U A69U, the yeast fitness rises from 0.981 to 1.04.

Going from C46G C49U G67U to C46G C49U G68C, the yeast fitness falls from 0.671 to 0.653.

First: C46G C55U A57C C61G
Second: C46G C60G
The yeast fitness of the first is lower: at most 0.5 for the first, 0.715 for the second.

Going from C46G C60U G68C to C46G C61A, the yeast fitness rises from at most 0.5 to 0.678.

First: C46G C61A A65C
Second: C46G C61U
The yeast fitness of the first is lower: at most 0.5 for the first, 1.05 for the second.

Going from C46G C62G to C46G C62G G67U, the yeast fitness falls from 0.786 to 0.542.

First: C46G C62U
Second: C46G C62U C66U
The yeast fitness of the first is higher: 0.982 for the first, 0.746 for the second.

First: C46G G48A G58C
Second: C46G G50A
The yeast fitness of the first is higher: 1.15 for the first, 1.04 for the second.

First: C46G G50A C62A
Second: C46G G50C
The yeast fitness of the first is lower: 0.603 for the first, 0.949 for the second.

First: C46G G50C G56A A57U
Second: C46G G52A
The yeast fitness of the first is lower: at most 0.5 for the first, 0.843 for the second.

First: C46G G52A C62U
Second: C46G G52C
The yeast fitness of the first is higher: 0.639 for the first, 0.585 for the second.

Compared with C46G G56A, C46G G58A U59G is lower in yeast fitness: 1.03 for the first, at most 0.5 for the second.

Going from C46G G63A to C46G G63A A65U, the yeast fitness falls from 0.798 to 0.721.

First: C46G G63C C66A
Second: C46G G68A
The yeast fitness of the first is lower: at most 0.5 for the first, 0.825 for the second.

Going from C46G G68C to C46G G68U, the yeast fitness falls from 0.795 to 0.658.

Going from C46G U53C to C46G U54C, the yeast fitness falls from 0.903 to 0.697.

Compared with C46G U54C C60A C62A, C46G U64A is higher in yeast fitness: at most 0.5 for the first, 0.889 for the second.

Going from C46U to C46U A57C, the yeast fitness falls from 0.986 to 0.638.

Compared with C46U A57G, C46U A57G C66A is lower in yeast fitness: 0.994 for the first, at most 0.5 for the second.

First: C46U A65C C66U
Second: C46U A65G
The yeast fitness of the first is lower: 0.721 for the first, 0.877 for the second.

First: C46U A69G
Second: C46U A70G
The yeast fitness of the first is lower: 0.894 for the first, 1.05 for the second.

Going from C46U A70U to C46U C49A, the yeast fitness falls from 1.05 to 0.858.

Compared with C46U C49A C62U, C46U C49U is higher in yeast fitness: 0.555 for the first, 0.98 for the second.

Compared with C46U C49U C66U, C46U C55A C66U is lower in yeast fitness: 0.806 for the first, 0.555 for the second.

First: C46U C55A G56C
Second: C46U C55A G56C A65G
The yeast fitness of the first is higher: 0.561 for the first, at most 0.5 for the second.

First: C46U C55U A69U
Second: C46U C55U C61G
The yeast fitness of the first is higher: 0.76 for the first, at most 0.5 for the second.

Going from C46U C60A to C46U C60A A70U, the yeast fitness rises from 0.543 to 0.585.

Compared with C46U C60G, C46U C60G A65U is lower in yeast fitness: 0.627 for the first, 0.557 for the second.

First: C46U C60U
Second: C46U C61G
The yeast fitness of the first is higher: 0.807 for the first, 0.593 for the second.

Compared with C46U C61G A69U, C46U C62G is higher in yeast fitness: 0.627 for the first, 0.969 for the second.

Compared with C46U G48A, C46U G48A G56A is lower in yeast fitness: 0.93 for the first, 0.848 for the second.

Compared with C46U G50A, C46U G50A C66U is lower in yeast fitness: 0.965 for the first, 0.792 for the second.

Going from C46U G51A C66U to C46U G51C, the yeast fitness falls from 0.778 to 0.571.

Compared with C46U G51C A70C, C46U G51C A70U is higher in yeast fitness: 0.504 for the first, 0.557 for the second.

Going from C46U G51C C66G to C46U G52A, the yeast fitness rises from at most 0.5 to 0.729.

Going from C46U G52C to C46U G56A, the yeast fitness rises from 0.614 to 0.978.

Compared with C46U G56A A70G, C46U G56A C61G is lower in yeast fitness: 0.697 for the first, at most 0.5 for the second.

Compared with C46U G56C, C46U G58A is higher in yeast fitness: 0.698 for the first, 0.985 for the second.

Compared with C46U G58C, C46U G63A is lower in yeast fitness: 0.825 for the first, 0.769 for the second.

Going from C46U G67A to C46U G67U, the yeast fitness falls from 0.986 to 0.869.

Compared with C46U G68C, C46U U47A G68C is lower in yeast fitness: 1.02 for the first, 0.558 for the second.

Going from C46U U47C to C46U U47G, the yeast fitness falls from 0.911 to 0.823.

Compared with C46U U53C A70U, C46U U54C A57G is higher in yeast fitness: 0.608 for the first, 0.622 for the second.

Going from C46U U54C A70U to C46U U59A, the yeast fitness rises from 0.804 to 0.877.

First: C46U U59A C61G C66U
Second: C46U U59C C62G A65U
The yeast fitness of the first is higher: 0.649 for the first, 0.557 for the second.

Going from C46U U59G C60A G63C A69U to C46U U64A, the yeast fitness rises from 0.632 to 1.03.

Going from C46U U64C to U47A A57U, the yeast fitness falls from 1.01 to 0.655.

Compared with U47A A69U, U47A A70C is lower in yeast fitness: 0.984 for the first, 0.842 for the second.

Compared with U47A C49G A69U, U47A C55G is higher in yeast fitness: 0.577 for the first, 0.684 for the second.

First: U47A C55G C61U
Second: U47A C55G G68A
The yeast fitness of the first is higher: 0.522 for the first, at most 0.5 for the second.

Going from U47A C60U G63C A69U to U47A C61U, the yeast fitness rises from at most 0.5 to 0.948.

Compared with U47A G48C, U47A G48C G51A C61A is lower in yeast fitness: 0.82 for the first, at most 0.5 for the second.

First: U47A G48C G56A
Second: U47A G48C G67C
The yeast fitness of the first is lower: at most 0.5 for the first, 0.538 for the second.

First: U47A G50C
Second: U47A G56A
The yeast fitness of the first is lower: 0.69 for the first, 0.964 for the second.

Going from U47A G58C to U47A G68A, the yeast fitness falls from 1.06 to 0.621.

Compared with U47A G68U, U47A U59C is higher in yeast fitness: 0.775 for the first, 0.873 for the second.

Compared with U47C A57G, U47C A57G A69U is lower in yeast fitness: 0.921 for the first, 0.569 for the second.

Compared with U47C A57U A65U, U47C A65U is higher in yeast fitness: 0.567 for the first, 0.998 for the second.

Compared with U47C A69U, U47C A70C is lower in yeast fitness: 1.08 for the first, 1.07 for the second.

Compared with U47C A70U, U47C C49A is lower in yeast fitness: 0.955 for the first, 0.65 for the second.

Going from U47C C49U to U47C C55A, the yeast fitness falls from 0.987 to 0.699.

First: U47C C55G
Second: U47C C55U
The yeast fitness of the first is lower: 0.733 for the first, 0.796 for the second.

Going from U47C C55U G68C to U47C C60A, the yeast fitness rises from 0.517 to 0.603.

First: U47C C60A C61G A69U
Second: U47C C61U
The yeast fitness of the first is lower: at most 0.5 for the first, 0.888 for the second.

Going from U47C C61U A65U C66U to U47C C62U, the yeast fitness rises from at most 0.5 to 0.944.

First: U47C C66U
Second: U47C C66U A69C
The yeast fitness of the first is higher: 0.963 for the first, 0.675 for the second.

Compared with U47C C66U A70U, U47C G48C is higher in yeast fitness: 0.548 for the first, 0.797 for the second.

Compared with U47C G50A, U47C G51C U59C is lower in yeast fitness: 0.99 for the first, at most 0.5 for the second.

U47C G52A C61G and U47C G52A G63A cannot be ordered by yeast fitness: at most 0.5 for the first, at most 0.5 for the second.

Compared with U47C G52C, U47C G56A is higher in yeast fitness: 0.612 for the first, 0.999 for the second.

Compared with U47C G58A, U47C G58A G67A is lower in yeast fitness: 0.986 for the first, 0.584 for the second.

First: U47C G58C A65C
Second: U47C G63C
The yeast fitness of the first is lower: 0.614 for the first, 0.769 for the second.

First: U47C G63C C66U
Second: U47C G67A
The yeast fitness of the first is lower: at most 0.5 for the first, 0.874 for the second.

Going from U47C G68A to U47C U53A, the yeast fitness falls from 0.876 to 0.604.

In the case of U47C U53C A57C, the yeast fitness is reported as at most 0.5.
